From ChEMBL document CHEMBL1124058, “8-Aryl-and 8-cycloalkyl-1,3-dipropylxanthines: further potent and selective antagonists for A1-adenosine receptors” (J Med Chem, 1988)

Tests used:
[1] = target: Adenosine A2 receptor (Homo sapiens, UniProt P29275+P29274); assay: Inhibition of 5'-(N-ethylcarbamoyl)adenosine-elicited stimulation of adenylate cyclase in human platelet membranes; assay type: cell membranes
[2] = target: T1, Adenosine receptor A1 (Rattus norvegicus) (UniProt P25099); assay: Antagonistic activity on N6-([3H]-phenylisopropyl)adenosine binding to rat brain membrane (Adenosine A1 receptor); assay type: tissue-based
T1 sequence (whole entry): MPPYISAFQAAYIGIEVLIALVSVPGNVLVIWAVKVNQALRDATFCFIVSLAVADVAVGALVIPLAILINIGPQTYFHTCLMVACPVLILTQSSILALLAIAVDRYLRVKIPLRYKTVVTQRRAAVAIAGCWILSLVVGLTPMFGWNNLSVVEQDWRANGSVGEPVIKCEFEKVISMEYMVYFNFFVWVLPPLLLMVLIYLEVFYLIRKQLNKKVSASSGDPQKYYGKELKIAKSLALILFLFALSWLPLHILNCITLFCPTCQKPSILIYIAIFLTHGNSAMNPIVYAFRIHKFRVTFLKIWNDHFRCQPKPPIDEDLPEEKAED

[3] = Solubility in water at PH 7.4 in the presence of Tris.HCl buffer; assay type: physicochemical
Outline: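 Aqueous solubility measured in Tris-HCl buffer, pH 7.4.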

[4] = target: Adenosine A2 receptor (Cavia porcellus); assay: Inhibition of stimulation of adenylate cyclase in guinea pig brain slices at A2 receptor (2-chloroadenosine-elicited accumulations of cyclic AMP)
[5] = target: T1, Adenosine receptor A1 (Rattus norvegicus); assay: Antagonistic activity against N6-([3H]-phenylisopropyl)adenosine binding to rat brain membrane (Adenosine A1 receptor); assay type: tissue-based
Outline: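 Competition binding against 1 nM N6-([3H]phenylisopropyl)adenosine at A1 receptors in rat cerebral cortical membranes. A range of xanthine concentrations was tested in triplicate in at least two separate experiments. Values are means with 95% confidence limits.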

| SMILES | Kb [1] [nM] | Kb [2] [nM] | solubility [3] [µM] | IC50 [4] [nM] | Kb [5] [nM] |
| --- | --- | --- | --- | --- | --- |
| CCCn1c(=O)c2nc(-c3ccc(C(=O)NCC(=O)OC)cc3)[nH]c2n(CCC)c1=O | 240 | 38 | – | – | – |
| CCCn1c(=O)c2nc(-c3ccc(OCC(=O)NCCc4ccc(O)cc4)cc3O)[nH]c2n(CCC)c1=O | 4400 | 16 | – | – | – |
| CCCn1c(=O)c2nc(-c3ccc(OCC(=O)OCC)cc3O)[nH]c2n(CCC)c1=O | 3800 | 31 | – | – | – |
| CCCn1c(=O)c2nc(-c3ccc(O)cc3)[nH]c2n(CCC)c1=O | – | 3.5 | – | – | – |
| CCCn1c(=O)c2nc(-c3ccc(OCC(=O)NCCN(C)C)cc3O)[nH]c2n(CCC)c1=O | 77 | 8.4 | – | – | – |
| CCCn1c(=O)c2nc(-c3ccc(OC)cc3)[nH]c2n(CCC)c1=O | – | 3.7 | 14 | – | – |
| CCCn1c(=O)c2nc(-c3ccc(C(=O)O)cc3)[nH]c2n(CCC)c1=O | – | 200 | 180 | – | – |
| CCCn1c(=O)c2nc(-c3ccc(O)cc3O)[nH]c2n(CCC)c1=O | – | 2.5 | – | – | – |
| CCCn1c(=O)c2nc(-c3ccc(C(N)=O)cc3)[nH]c2n(CCC)c1=O | 54 | 12 | – | 72 | – |
| CCCn1c(=O)c2nc(-c3ccc(OCC(=O)NCCN)cc3O)[nH]c2n(CCC)c1=O | 140 | 2.4 | 710 | – | – |
| CCCn1c(=O)c2nc(-c3ccc(OCC(=O)NCCc4c[nH]cn4)cc3O)[nH]c2n(CCC)c1=O | 2400 | 100 | – | – | – |
| CCCn1c(=O)c2nc(-c3ccc(OCC(N)=O)cc3O)[nH]c2n(CCC)c1=O | 1200 | 6.5 | 5600 | – | – |
| CCCn1c(=O)c2nc(-c3cnccn3)[nH]c2n(CCC)c1=O | 3600 | 600 | – | – | – |
| CCCn1c(=O)c2nc(-c3ccccc3)[nH]c2n(CCC)c1=O | – | 10 | – | – | – |
| CCCn1c(=O)c2nc(-c3ccc(OCC(=O)O)cc3O)[nH]c2n(CCC)c1=O | 2000 | 37 | 1100 | – | – |

The remaining lines, values ahead:

| Kb [1] [nM] | Kb [2] [nM] | solubility [3] [µM] | IC50 [4] [nM] | Kb [5] [nM] | SMILES |
| --- | --- | --- | --- | --- | --- |
| – | – | 18 | – | – | CCCn1c(=O)c2[nH]c(-c3ccccc3)nc2n(CCC)c1=O |
| – | – | 11 | – | – | CCCn1c(=O)c2[nH]c(-c3ccc(O)cc3O)nc2n(CCC)c1=O |
| 180 | 4.6 | 18 | 980 | – | CCCn1c(=O)c2[nH]c(-c3ccc(OC)cc3O)nc2n(CCC)c1=O |
| 190 | – | 74 | – | – | CCCn1c(=O)c2nc(C3CCCCC3)[nH]c2n(CCC)c1=O |
| 1900 | – | – | – | 16 | CCCn1c(=O)c2nc(CC3CCCC3)[nH]c2n(CCC)c1=O |
| 2700 | 39 | – | – | – | CCCn1c(=O)c2nc(CC3CCCCC3)[nH]c2n(CCC)c1=O |
| – | – | 1600 | – | 710 | CCCn1c(=O)c2nc[nH]c2n(CCC)c1=O |
| 6900 | 620 | – | – | – | CCCn1c(=O)c2nc(C3CCNCC3)[nH]c2n(CCC)c1=O |
| – | – | 31 | – | – | CCCn1c(=O)c2[nH]c(C3CCCC3)nc2n(CCC)c1=O [1,3-DIPROPYL-8-CYCLOPENTYLXANTHINE [DPCPX]] |
| – | – | 5 | – | – | CCCn1c(=O)c2[nH]c(-c3ccc(C(N)=O)cc3)nc2n(CCC)c1=O |
